Source: PubChem BioAssay
In the library only some 4.6% were active in any assay of this set; here they are far more common.
GPR7 antagonist: blocks human GPR7 receptor signaling | P48145 | GPR7-expressing cells, fluorescence antagonist assay | inhibition, % at 4.4 µM | actives 1.1% (n = 290,000); in the data active = inhibition above about 16%, passing the limit was not always enough;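 note: cells stimulated with the agonist NPW; 0% = agonist with vehicle and 100% = vehicle without agonist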
Target sequence (P48145 whole entry, looked up): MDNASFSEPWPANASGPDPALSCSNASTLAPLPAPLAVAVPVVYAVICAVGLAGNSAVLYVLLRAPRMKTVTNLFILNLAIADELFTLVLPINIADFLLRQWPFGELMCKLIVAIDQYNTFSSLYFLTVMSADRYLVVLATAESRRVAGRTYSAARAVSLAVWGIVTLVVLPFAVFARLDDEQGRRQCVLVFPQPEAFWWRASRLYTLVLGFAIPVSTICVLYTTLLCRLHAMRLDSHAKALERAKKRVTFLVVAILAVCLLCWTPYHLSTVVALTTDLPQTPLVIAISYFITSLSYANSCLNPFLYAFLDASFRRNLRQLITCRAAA
TAAR1 antag: antagonists of human TAAR1 | Q96RJ0 | CHO RD-HGA16 TAAR1, Fluo-8 calcium fluorescence, antagonist | inhibition, % at 3 µM | actives 1.5% (n = 360,000) | AID 624466;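 active = inhibition above a per-plate cutoff, the mean inhibition of test compounds on that plate plus 3 SD, cut at about 49% in these data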;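 note: 0% = DMSO plus EC80 beta-PEA response and 100% = DMSO alone without agonist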
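Material: RD-HGA16 CHO cells with stable hTAAR1 and Gα16; Dosing: single nominal final test compound concentration of 3 µM; Schedule: seeding 17-24 h prior, 75-min 37 °C, 30-min RT dye loading; Detection: kinetic Fluo-8 calcium fluorescence measurement; Measure: % inhibition from peak post-agonist over basal fluorescence ratio; Benchmarks: vehicle and agonist controls.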
OX1R antag-1: antagonists of human orexin 1 receptor (OX1R); actives 1.8% (n = 330,000); OX1R-expressing cells, FRET antagonist read-out; inhibition, % at 6.6 µM; AID 485270; in the data active = inhibition mostly above about 38%, no sharp cut-off; inactive = mostly below about 40%;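 note: 0% = agonist challenge alone and 100% = reference antagonist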
Target sequence (O43613 whole entry, looked up): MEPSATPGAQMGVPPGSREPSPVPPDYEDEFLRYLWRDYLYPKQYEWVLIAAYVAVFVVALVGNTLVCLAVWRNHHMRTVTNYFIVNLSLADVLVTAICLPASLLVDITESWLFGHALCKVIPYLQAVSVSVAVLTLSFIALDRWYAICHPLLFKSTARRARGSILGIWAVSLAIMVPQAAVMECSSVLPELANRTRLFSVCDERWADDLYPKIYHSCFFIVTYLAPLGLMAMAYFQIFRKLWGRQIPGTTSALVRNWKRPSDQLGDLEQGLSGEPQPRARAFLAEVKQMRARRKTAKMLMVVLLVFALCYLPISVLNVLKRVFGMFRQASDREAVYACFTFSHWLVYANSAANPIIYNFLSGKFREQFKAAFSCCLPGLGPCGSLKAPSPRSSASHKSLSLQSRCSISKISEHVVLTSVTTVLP
TAAR1 ag: agonists of human TAAR1; Q96RJ0; CHO RD-HGA16 TAAR1, Fluo-8 calcium fluorescence; vehicle wells 0%, saturating PEA agonist 100%; activation, % at 3 µM; actives 0.99% (n = 360,000);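 active = activation above the mean activation of all test compounds in the run plus 3 SD, cut at about 38% in these data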
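Benchmarks: low control DMSO, high control PEA (EC100); System: CHO RD-HGA16 cells carrying human TAAR1 plus Gα16; Detection: Fluo-8 fluorescence, 5 s baseline then 140 s kinetic read; Schedule: 17-24 h plating, Fluo-8 75 min 37 °C, 30 min RT; Read-out basis: % activation from peak over basal fluorescence ratio, DMSO-to-PEA scaled.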
CHO parental Ca: counter-screen for OX1R antagonists: effect in parental CHO cells; actives 0.63% (n = 330,000); inhibition, % at 5.6 µM; parental CHO-K1, ATP-induced calcium, Fluo-8 fluorescence; AID 463079;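 active = inhibition above that plate's mean sample inhibition plus 3 SD, cut at about 26% in these data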;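 note: 0% = ATP-challenged DMSO wells and 100% = DMSO wells without ATP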
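test system = CHO parental line | reagent = ATP stimulus | measured by = intracellular calcium via Fluo-8 no-wash fluorescent dye | control set = ATP and no-ATP DMSO wells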
OX1R antag-2: antagonists of human orexin 1 receptor | O43613 | CHO/OX1R cells, Fluo-8 calcium fluorescence, orexin A | inhibition, % at 5 µM | actives 0.43% (n = 330,000);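 active = inhibition above its plate's threshold, mean inhibition of all tested compounds on the plate plus 3 SD, cut at about 37% in these data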;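 note: 0% = orexin A challenge wells and 100% = SB-334867-A antagonist wells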
Active calls of the source: *; / = no result shown.

SMILES | GPR7 antagonist | TAAR1 antag | OX1R antag-1 | TAAR1 ag | CHO parental Ca | OX1R antag-2
O=C(NNc1c2ccccc2nc2ccccc12)c1cccc(O)c1 | -6.0 | 19.2 | 26.4 | 3.3 | -13.1 | -4.0
COc1ccccc1N1CCN(CC(=O)Nc2c(C)n[nH]c2C)CC1 | -6.2 | -5.5 | 21.5 | 9.9 | -8.5 | -20.4
COc1cccc(-c2ccc(C#N)c(SCC(=O)NCCc3cccc(Cl)c3)n2)c1 | 2.3 | 72.1* | 17.0 | 8.4 | -8.9 | 2.2
CSc1ccc2c(c1)C(N1CCN(C)CC1)Cc1ccccc1S2 (stereo unspecified) | 35.1* | 35.8 | 9.2 | 13.1 | 12.3 | 20.5
CCN(CCNC(=O)C1CCN(Cc2nc(-c3cccc(Cl)c3)oc2C)CC1)c1ccccc1 | 6.7 | -2.7 | 9.9 | 38.6* | -3.9 | -9.6
O=C(Nc1cccc2ccccc12)c1ccccc1 | -5.2 | -9.5 | 3.5 | 0.3 | -13.6 | -4.5
COc1ccc(C2(O)CCN(CC(=O)Nc3nc(-c4ccccc4)cs3)CC2)cc1 | 0.9 | 51.3* | 4.0 | 12.9 | -16.8 | -21.1
O=S(=O)(/N=S1\CC=CCN1S(=O)(=O)c1ccccc1)c1ccccc1 (stereo unspecified) | / | -8.1 | / | 67.1* | / | /
NS(=O)(=O)c1ccc(NC(=O)COc2ccc(C(=O)c3ccc(F)cc3)cc2)cc1 | 1.8 | 33.0 | 8.8 | 5.2 | 33.8* | 17.1
N=c1c(C(=O)NCC2CCCO2)cc2c(=O)n3ccccc3nc2n1Cc1ccco1 (stereo unspecified) | -6.6 | 3.6 | 57.1* | -0.3 | -10.0 | -10.3
C/C(=N\NC(=O)C1CC1)c1ccc(N2CCOCC2)cc1 | 16.5* | -1.9 | 16.4 | 0.7 | 16.4 | -0.5
O=C(NC1CCCC1)[C@@H]1CCCN1C(=O)[C@@H](NS(=O)(=O)c1ccc(F)cc1F)C1CCCCC1 | / | -41.0 | / | 5.7 | / | /
CCN(CC(=O)Nc1c(F)cccc1F)C(=O)CSc1ccc(F)cc1 | / | -3.3 | 15.0 | -0.4 | 7.5 | -5.7
O=C(Nc1ccc(Cl)c(C(F)(F)F)c1)[C@@H]1CC=C[C@@H]2CCN(C3CCCCC3)C(=O)[C@@H]21 | / | 13.5 | 10.6 | 14.3 | -9.2 | 0.0
COc1ccc(-c2cc(C(=O)OCC(=O)N3CCOCC3)c3ccccc3n2)cc1 | / | -3.8 | 55.1* | 6.7 | -20.8 | 27.4
O=C(CCS(=O)(=O)c1ccccc1)OCc1ccc([N+](=O)[O-])cc1 | 12.8 | -0.3 | -3.9 | -2.0 | -7.9 | -16.5
Cc1ccc(S(=O)(=O)/N=C2\C(=O)c3ccccc3C([O-])=C2n2cc[n+](CCC(C)C)c2)cc1 | -3.6 | / | 44.4* | / | -8.5 | -14.7
CC(C)NC(=O)c1ccc2c(=O)n(CC3CCCO3)c(=S)[nH]c2c1 (stereo unspecified) | 17.4* | -10.7 | 7.7 | 1.1 | -5.5 | -11.8
CCN(c1ccccc1)S(=O)(=O)c1ccc(OC)c(NC(=O)CNCCc2ccccc2)c1 | 5.4 | 55.1* | 27.3 | 31.1 | 13.9 | -9.5
CC(Oc1ccccc1)C(=O)N1CCN=C1SCc1ccccc1F (stereo unspecified) | 11.2 | 2.5 | 28.3 | 6.3 | 39.5* | -22.2
CNC(=O)c1cc(Oc2ccc(NC(=O)Nc3ccc(Cl)c(C(F)(F)F)c3)cc2)ccn1 | / | 46.8 | 47.2* | 44.5* | 19.1 | 39.0
CCOc1ccccc1CNS(=O)(=O)c1ccc2[nH]c(=O)sc2c1 | 20.6* | 12.1 | 20.3 | 15.9 | -2.9 | -5.8
C/C(=N\Nc1ccc(S(N)(=O)=O)cc1[N+](=O)[O-])c1ccco1 | -11.2 | 3.0 | 40.6* | -2.6 | 15.8 | 7.5
COc1cc(/C=C2\SC(=S)N(Nc3ncc(C(F)(F)F)cc3Cl)C2=O)ccc1O | 10.8 | 65.7* | 7.0 | 52.3* | 39.7* | 48.6*
O=C(CN1CCC(c2nc3ccccc3s2)CC1)N1CCCCC1 | -4.2 | 9.2 | 13.1 | -0.2 | -20.0 | -24.4
SMILES | GPR7 antagonist | TAAR1 antag | OX1R antag-1 | TAAR1 ag | CHO parental Ca | OX1R antag-2
Cc1cc(C)c2c(=O)n(CC(=O)NCCCN3CCOCC3)sc2n1 | 3.4 | / | 10.5 | / | -7.5 | -10.5
O=C(COc1ccccc1)NNc1c2ccccc2nc2ccccc12 | -25.2 | 45.4 | 85.7* | 10.8 | 2.3 | -10.0
CC1(C)CSC(=S)N1S(=O)(=O)c1ccccc1 | -10.7 | -16.6 | 10.3 | 0.5 | -2.2 | -11.8
CCCCC1Cc2[nH][nH]c(=O)c2C(c2ccc(Cl)cc2)O1 (stereo unspecified) | / | -22.7 | / | 1.7 | / | /
O=C(N[C@H](C(=O)N1CCC[C@H]1C(=O)NC1CCCC1)c1ccccc1)c1ccc(Cl)cc1Cl | / | -30.2 | / | 5.3 | / | /
COc1cccc(-c2ccc3c(c2)N(Cc2cccc(F)c2)C(=O)C(C)S3)c1 (stereo unspecified) | / | -4.3 | / | 2.0 | / | /
Cc1cccc(N2CCN(C(C(=O)NCc3ccccc3)c3ccc(F)cc3)CC2)c1C (stereo unspecified) | / | 26.0 | / | 3.8 | / | /
CCc1ccc([C@@H]2CC=C(C(=O)O)[C@H](c3ccc(C(C)(C)C)cc3)N2S(=O)(=O)c2ccc(C)cc2)cc1 | / | 15.3 | -5.5 | 2.1 | 69.7* | 4.1
O=C(Nc1ccccc1)c1ccc(-c2ccccc2)s1 | 17.4 | 39.1 | 13.6 | 37.6* | 20.1 | -4.7
COc1cc(CC(=O)Nc2cccc(S(=O)(=O)N(C)c3ccccc3)c2)cc(OC)c1OC | / | 25.7 | 9.0 | 5.7 | 2.6 | 21.4
O=C(C(=O)N1CCN(S(=O)(=O)c2ccc(C(F)(F)F)cc2)CC1)c1cccc(C(F)(F)F)c1 | / | -10.2 | / | -1.7 | / | /
NC(=O)CC1(c2ccccc2)CCCCC1 | / | -5.7 | / | 6.4 | / | /
OC[C@@H]1CN(Cc2ccc(-c3ccccc3)cc2)C[C@H](n2cnc3c(NC4CCC4)ncnc32)O1 | / | 36.0 | / | 8.2 | / | /
Cc1ccc(S(=O)(=O)N2C[C@@H](C)[C@]3(C2)[C@H](O)[C@H](OC(=O)NCc2ccccc2F)C[C@H]2C(=O)N(c4ccccc4)C(=O)[C@H]23)cc1 | / | 7.6 | / | 6.3 | / | /
CC(=O)Nc1cccc(NC(=O)c2cc(-c3ccccn3)nc3ccc(Cl)cc23)c1 | -8.0 | 65.1* | 10.8 | 9.2 | -18.5 | -16.7
CN(CCc1ccccn1)C(=O)Nc1ccc(Cl)cc1 | 9.2 | 10.4 | 5.6 | 9.8 | -2.4 | 0.6
Cc1cc(N2CCNC[C@H]2C)ccc1N1CCS(=O)(=O)CC1 | / | 5.0 | / | 1.9 | / | /
Cc1ccc(-c2ccc(=O)n(Cc3ccc(F)cc3)n2)cc1 | 10.7 | 4.7 | 1.4 | -2.8 | 2.7 | -13.5
CCCCOC(=O)c1ccc(NC(=O)COC(=O)C2CC2C)cc1 (stereo unspecified) | / | 4.5 | / | 0.5 | / | /
O=C(CSc1nc2ncc(Cl)cc2[nH]1)Nc1ccccc1-c1ccccc1 | -9.2 | -0.7 | 34.6* | 2.0 | -19.2 | 20.6
COCCCNC(=O)c1ccc2c(=O)n(CC3CCCO3)c(=S)[nH]c2c1 (stereo unspecified) | 1.5 | -8.7 | 12.2 | 0.7 | -1.0 | -26.0
CCOC(=O)c1cc2c(=O)n3ccccc3nc2n(CCCOC)c1=NC(C)=O | -4.1 | 11.1 | 50.9* | 1.1 | -3.6 | -14.3
